pIC50: −log10 of the molar value. Active and inactive are the calls of the source. The calls are words filed in the database; no cut-off is given here.
How the values were obtained:
[1] = Half life in mouse tumor implanted with mouse 4T1 cells at 5.7 mg/kg,iv measured upto 72 hrs; format: ADME, organism-based, Neoplasm
[2] = Toxicity in BALB/c mouse injected with mouse 4T1 cells assessed as body weight loss at 5.7 mg/kg,iv in presence of compound 6 administrated once per week for 4 weeks; format: organism-based; details: in vivo, 672 h
[3] = Toxicity in BALB/c mouse xenografted with human A549/Taxol cells assessed as body weight loss at 5.7 mg/kg,iv administrated once per week for 3 weeks; format: organism-based, A549/TR; details: in vivo, 504 h
In short: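 Nude BALB/c nu/nu mice received subcutaneous human tumour cells into the right flank. Dosing started at mean tumour volume of 100–120 mm3, iv once weekly for 3 weeks; the taxane arm was an equimolar control. Body weight and overt side effects were monitored. Mean ± SEM, n = 8.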

4T1 [4] = experiment: Antitumor activity against mouse 4T1 cells implanted in BALB/c mouse assessed as decrease in lung injury at 5.7 mg/kg,iv administrated once per week for 4 weeks by H and E staining based assay; format: functional, organism-based
In short: (§1)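 BALB/c mice bearing orthotopic mammary fat pad 4T1 tumors, dosed iv weekly for 4 weeks with saline vehicle as control. Lung sections stained with hematoxylin and eosin and examined by light microscopy at 40× for metastasis, inflammatory infiltration and alveolar wall thickening.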

4T1 [5] = experiment: Antitumor activity against mouse 4T1 cells implanted in BALB/c mouse assessed as decrease in lung injury at 5.7 mg/kg,iv administrated once per week for 4 weeks in presence of MDA-205 by H and E staining based assay; format: functional, organism-based; in short: as §1
[6] = Plasma protein binding in human plasma incubated for 4 hrs; format: ADME, cell-free; details: read-out: PPB (converted)
[7] = Prodrug conversion in mouse tumor implanted with mouse 4T1 cells assessed as half life of docetaxel at 4 mg/kg,iv measured upto 72 hrs; format: ADME, organism-based, Neoplasm; details: in vivo
[8] = Prodrug conversion in mouse plasma implanted with mouse 4T1 cells assessed as Tmax of docetaxel at 4 mg/kg,iv measured upto 72 hrs; format: ADME, organism-based; details: in vivo
[9] = Drug concentration in plasma of Beagle dog assessed as docetaxel concentration at 1 to 4 mg/kg,iv measured upto 24 hrs; format: ADME, organism-based, Canis lupus familiaris; details: in vivo, dose 1-4 mg/kg
In short: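 Beagle dogs were given a single iv infusion at 1, 2 or 4 mg/kg. Plasma parent drug and released docetaxel were followed over time. Cmax, Tmax, AUC, MRT, t1/2, CL and Vss were reported by sex and for all dogs combined.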

[10] = Volume of distribution at steady state in female Beagle dog at 2 mg/kg,iv measured upto 24 hrs; format: ADME, organism-based, Canis lupus familiaris; details: in vivo, read-out: Vdss
[11] = Half life in male rat at 2 mg/kg,iv measured upto 24 hrs; format: ADME, organism-based; details: in vivo
[12] = MRT (0 to infinity) in male Beagle dog at 1 mg/kg,iv measured upto 24 hrs; format: ADME, organism-based, Canis lupus familiaris; details: in vivo
[13] = MRT (0 to infinity) in male rat at 2 mg/kg,iv measured upto 24 hrs; format: ADME, organism-based; details: in vivo
[14] = MRT (0 to infinity) in female rat at 2 mg/kg,iv measured upto 24 hrs; format: ADME, organism-based; details: in vivo
[15] = AUC (0-infinity) in Beagle dog at 2 mg/kg,iv measured upto 24 hrs; format: ADME, organism-based, Canis lupus familiaris; design: dose 2 mg/kg, time < 24 hrs, route iv; details: in vivo
In short: (§2)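 Single iv dose: rats 2, 4 or 8 mg/kg by intravenous injection; Beagle dogs 1, 2 or 4 mg/kg by intravenous infusion. Plasma concentration–time data were analysed by sex and pooled. Reported parameters: Cmax, Tmax, AUC0−t, AUC0−∞, MRT0−∞, t1/2, CL, Vss, given as mean ± SD.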

[16] = AUC (0-t) in male Beagle dog at 2 mg/kg,iv measured upto 24 hrs; format: ADME, organism-based, Canis lupus familiaris; design: dose 2 mg/kg, time < 24 hrs, route iv; details: in vivo; in short: as §2
[17] = AUC (0-t) in female Beagle dog at 1 mg/kg,iv measured upto 24 hrs; format: ADME, organism-based, Canis lupus familiaris; design: dose 1 mg/kg, time < 24 hrs, route iv; details: in vivo; in short: as §2
[18] = Tmax in Beagle dog at 4 mg/kg,iv measured upto 24 hrs; format: ADME, organism-based, Canis lupus familiaris; details: in vivo
[19] = Cmax in rat at 2 mg/kg,iv measured upto 24 hrs; format: ADME, organism-based; design: time < 24 hrs, dose 2 mg/kg, route iv; details: in vivo
In short: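 Rats were given a single iv injection at 2, 4 or 8 mg/kg. Plasma parent drug and released docetaxel were followed over time. Cmax, Tmax, AUC, MRT, t1/2, CL and Vss were reported for males, females and all animals combined.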

[20] = Toxicity in BALB/c mouse injected with mouse 4T1 cells assessed as decrease in body weight at 20 mg/kg,iv administrated once per week for 4 weeks; format: organism-based; design: scale not given: the % may be the effect or the level left; details: in vivo, 672 h
HT-29 = experiment: Antiproliferative activity against human HT-29 cells assessed inhibition of cell growth incubated for 72 hrs by SRB assay; format: functional, cell-based; details: HT-29, 72 h
4T1 [21] = experiment: Antitumor activity against mouse 4T1 cells implanted in BALB/c mouse assessed as decrease in serum MMP9 level at 10 mg/kg,iv administrated once per week for 4 weeks by ELISA; format: functional, organism-based
In short: (§3)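 4T1 fat-pad model in BALB/c mice, iv 5–20 mg/kg once weekly for 4 weeks, with vehicle and naive groups; serum MMP9, TIMP-1, IL-6 and S100A9 measured by mouse ELISA kits.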

4T1 [22] = experiment: Antitumor activity against mouse 4T1 cells implanted in BALB/c mouse assessed as decrease in serum S100A9 level at 20 mg/kg,iv administrated once per week for 4 weeks by ELISA; format: functional, organism-based; in short: as §3
4T1 [23] = experiment: Antitumor activity against mouse 4T1 cells implanted in BALB/c mouse assessed as decrease in spleen MMP9 expression level at 5 to 20 mg/kg,iv administrated once per week for 4 weeks by western blot assay; format: functional, organism-based; details: dose 5-20 mg/kg
In short: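 4T1 fat-pad model in BALB/c mice, iv once weekly for 4 weeks; MMP9, MMP2 and NOD1 in spleen, lung and tumour by western blot, β-actin loading control; bands averaged over five mice per group, representative of two independent experiments.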

4T1 [24] = experiment: Antitumor activity against mouse 4T1 cells implanted in BALB/c mouse assessed as decrease in S100A8 mRNA expression in lung at 20 mg/kg,iv administrated qd for 2 days by qRT-PCR analysis; format: functional, organism-based; details: time 2.0 day
In short: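 Day 19 after 4T1 implantation, mice randomised into five groups; iv vehicle or 20 mg/kg plus ip C12-iE-DAP (50 μg/mouse) and MDP (100 μg/mouse) once daily for 2 days; killed after 48 h; lung mRNA for MMP8, MMP9, PROK2, S100A8, S100A9 and IL-1β by qPCR; mean ± SEM.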

CC(=O)O[C@@]12CO[C@@H]1C[C@H](O)[C@@]1(C)C(=O)[C@H](O)C3=C(C)[C@@H](OC(=O)[C@H](O)[C@@H](NC(=O)OC(C)(C)C)c4ccccc4)C[C@@](O)([C@@H](OC(=O)c4ccccc4)[C@H]21)C3(C)C [DOCETAXEL ANHYDROUS]
half-life [1]: 49.1 h
Activity [2]: Non-Toxic
Activity [3]: Non-Toxic
Activity (4T1 [4]): Active
Activity (4T1 [5]): Active

CC(=O)O[C@@]12CO[C@@H]1C[C@H](O)[C@@]1(C)C(=O)[C@H](O)C3=C(C)[C@@H](OC(=O)[C@H](OC(=O)CCC(=O)NCCCC[C@H](NC(=O)CC[C@@H](NC(=O)[C@H](C)NC(=O)/C=C/c4ccc(F)cc4Cl)C(N)=O)C(=O)O)[C@@H](NC(=O)OC(C)(C)C)c4ccccc4)C[C@@](O)([C@@H](OC(=O)c4ccccc4)[C@H]21)C3(C)C
fraction unbound at 4 h [6]: 0.007
t1/2 [7]: 59 h
Tmax [8]: 1.8 min
Drug uptake [9]: 0.23%
Vd [10]: 0.077 L/kg
half-life [11]: 9 min
MRT inf [12]: 12.1 min
MRT inf [13]: 13.9 min
MRT inf [14]: 8.64 min
AUC(0-inf) [15]: 5950 ng·h/mL
AUC(0-t) at 24 h [16]: 4840 ng·h/mL
AUC(0-t) at 24 h [17]: 1590 ng·h/mL
Tmax [18]: 30 min
Cmax [19]: 15200 ng/mL
Activity [20]: 8%
pIC50 (HT-29): 7.79
Activity (4T1 [21]): Active
Activity (4T1 [22]): Active
Activity (4T1 [23]): Active
Activity (4T1 [24]): Active
